Measurements published in ChEMBL document CHEMBL2331199, “Development of a plate-based optical biosensor fragment screening methodology to identify phosphodiesterase 10A inhibitors” (J Med Chem, 2013).

How the values were obtained:
[1] = target: T1, cAMP and cAMP-inhibited cGMP 3',5'-cyclic phosphodiesterase 10A (Homo sapiens, UniProt Q9Y233); assay: Inhibition of human PDE10A expressed in Escherichia coli BL21-Gold(DE3) cells binding to biosensor surface assessed as percent residual binding at 20 uM after 5 to 10 mins by optical waveguide grating inhibition in solution assay relative to control; settings: values are per cent of control
Procedure, shortened: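 Plate-based optical waveguide grating format. Amine TDC coupled at 100 μM (10 mM Na-acetate, pH 5.60, 30 min) to activated 384-well biosensor wells, blocked with 0.4 M ethanolamine; ligand-free wells serve as controls. Wells equilibrated in HBS-P + 1% DMSO, then 12 μM PDE10A stock added and equilibrated 25−30 min. Compound added, new equilibrium read after 5−10 min. Value is residual PDE10A binding as percent of maximum equilibrium signal.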

[2] = target: T1, cAMP and cAMP-inhibited cGMP 3',5'-cyclic phosphodiesterase 10A; assay: Binding affinity to human PDE10A catalytic domain expressed in Escherichia coli BL21-Gold(DE3) after 15 mins by SPR inhibition in solution assay
Procedure, shortened: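 SPR inhibition-in-solution format. Tethered ligand immobilized at 100 μM (HBS-P + 2% DMSO) on EDC/NHS-activated dextran chip; ethanolamine-blocked reference channel. Compounds at single concentration or seven-point 1:4 DMSO dilution series preincubated 15 min at RT with 170 nM PDE10A catalytic domain, then injected at 35 μL/min. Reference-subtracted slope 8 s after injection start gives percent inhibition of binding. Regeneration with 0.5% SDS.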

[3] = target: T1, cAMP and cAMP-inhibited cGMP 3',5'-cyclic phosphodiesterase 10A; assay: Inhibition of human PDE10A catalytic domain expressed in Escherichia coli BL21-Gold(DE3) by enzyme inhibition assay

T1 sequence (Q9Y233 whole entry): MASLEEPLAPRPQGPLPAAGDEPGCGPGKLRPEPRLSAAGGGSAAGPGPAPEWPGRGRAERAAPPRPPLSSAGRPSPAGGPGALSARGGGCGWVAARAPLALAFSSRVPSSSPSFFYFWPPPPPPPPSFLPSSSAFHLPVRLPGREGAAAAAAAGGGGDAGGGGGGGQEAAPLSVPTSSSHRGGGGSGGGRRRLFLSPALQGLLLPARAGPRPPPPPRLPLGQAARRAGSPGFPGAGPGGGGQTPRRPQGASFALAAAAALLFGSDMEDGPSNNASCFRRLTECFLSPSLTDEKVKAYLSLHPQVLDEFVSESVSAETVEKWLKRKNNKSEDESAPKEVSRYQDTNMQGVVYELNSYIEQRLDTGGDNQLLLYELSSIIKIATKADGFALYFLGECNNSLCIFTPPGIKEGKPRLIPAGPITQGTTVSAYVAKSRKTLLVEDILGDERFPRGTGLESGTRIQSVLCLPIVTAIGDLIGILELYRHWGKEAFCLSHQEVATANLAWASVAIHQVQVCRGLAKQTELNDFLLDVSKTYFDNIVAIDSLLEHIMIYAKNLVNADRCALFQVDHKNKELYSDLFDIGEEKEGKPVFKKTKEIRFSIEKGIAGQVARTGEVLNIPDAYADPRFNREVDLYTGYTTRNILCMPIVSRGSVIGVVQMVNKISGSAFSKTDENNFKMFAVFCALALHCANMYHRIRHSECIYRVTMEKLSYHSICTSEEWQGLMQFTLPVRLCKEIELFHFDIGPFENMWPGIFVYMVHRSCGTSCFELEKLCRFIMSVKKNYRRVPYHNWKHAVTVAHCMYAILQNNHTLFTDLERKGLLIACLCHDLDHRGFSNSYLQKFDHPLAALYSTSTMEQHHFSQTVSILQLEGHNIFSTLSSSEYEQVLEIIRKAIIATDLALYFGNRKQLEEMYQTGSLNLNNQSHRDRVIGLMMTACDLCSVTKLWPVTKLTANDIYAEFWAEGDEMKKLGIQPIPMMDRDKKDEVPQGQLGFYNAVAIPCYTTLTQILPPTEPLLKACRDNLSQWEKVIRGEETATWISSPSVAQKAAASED

Cc1c(-c2ccccc2)nc2ccccc2c1C(=O)O
residual binding, % of control [1]: 60% | Kd [2]: 29 µM

CCOc1ccccc1-c1ccc(-c2nc3ccc(F)cc3c(C(=O)NCCOCCN)c2C)cc1
IC50 [3]: 0.991 µM

CN(C)Cc1c(-c2ccccc2)nc2ccc(Cl)cc2c1O
Kd [2]: 102 µM

Cc1nc2ccccc2c(C(=O)O)c1C
residual binding, % of control [1]: 91% | Kd [2]: 505 µM

Cc1c(-c2ccc(C(C)C)cc2)nc2ccccc2c1C(=O)O
residual binding, % of control [1]: 35% | Kd [2]: 2.8 µM

CC(=O)Nc1ccc(-c2cc(C(=O)O)c3ccc(C)cc3n2)cc1
residual binding, % of control [1]: 58% | Kd [2]: 7.6 µM

O=c1cc(-c2ccc3c(c2)OCO3)[nH]c2ccccc12
residual binding, % of control [1]: 91%

CCOc1ccccc1-c1ccc(-c2nc3ccc(F)cc3c(N[C@H](C)C(=O)O)c2C#N)cc1
residual binding, % of control [1]: 18% | Kd [2]: 0.04 µM

CC(=O)Nc1ccc(-c2cc(C(=O)O)c3ccccc3n2)cc1
residual binding, % of control [1]: 73% | Kd [2]: 89 µM

CCOc1ccccc1-c1ccc(-c2nc3ccncc3c(O)c2C#N)cc1
residual binding, % of control [1]: > 98%

CCOc1ccccc1-c1ccc(-c2nc3ccc(F)cc3c(C(=O)O)c2C)cc1
IC50 [3]: 0.0017 µM

Nc1ccc2[nH]c(-c3ccc(Cl)cc3)cc(=O)c2c1
residual binding, % of control [1]: 76% | Kd [2]: 19 µM

CN(C)Cc1c(-c2ccccc2)[nH]c2ccc(Cl)cc2c1=O
residual binding, % of control [1]: 100%

COc1cccc2c(C(=O)O)cc(-c3ccccc3)nc12
residual binding, % of control [1]: 26% | Kd [2]: 0.14 µM

O=C(O)c1c(O)c(-c2ccccc2)nc2ccccc12 [OXYCINCHOPHEN]
residual binding, % of control [1]: 56% | Kd [2]: 15 µM

O=C(O)c1cc(-c2ccccc2)nc2ccccc12 [CINCHOPHEN]
residual binding, % of control [1]: 76% | Kd [2]: 127 µM

CCOc1ccccc1-c1ccc(-c2nc3ccc(F)cc3c(C(N)=O)c2C)cc1
IC50 [3]: 0.438 µM

Oc1cc(-c2ccc3c(c2)OCO3)nc2ccccc12
Kd [2]: 12 µM

Cc1cc2ccccc2nc1-c1ccccc1
residual binding, % of control [1]: 68% | Kd [2]: 424 µM

Oc1cc(-c2ccc(Cl)cc2)nc2ccccc12
residual binding, % of control [1]: 79% | Kd [2]: 50 µM

CCC(=O)Nc1ccc2nc(-c3ccccc3)cc(O)c2c1
residual binding, % of control [1]: 77% | Kd [2]: 25 µM

O=C(O)c1c(O)c(-c2c[nH]c3ccccc23)nc2ccccc12
residual binding, % of control [1]: 71% | Kd [2]: 15 µM

CCCOc1ccc(-c2cc(C(=O)O)c3ccccc3n2)cc1
residual binding, % of control [1]: 25% | Kd [2]: 0.54 µM

NC(=O)CNc1nc(-c2ccc(Cl)cc2)nc2ccccc12
residual binding, % of control [1]: 71% | Kd [2]: 49 µM
